Paper PMC9850772 (ACS Omega, 2023)

Legend:
[1] = Stability toward peptidase degradation in human serum; format: in vitro ADME
How it was run: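 68Ga-labelled test compound (10–30 MBq, pH 7.4) was added to pooled human serum and kept at 37 °C. Aliquots were taken at 0, 15, 30, 45, 60 and 90 min and mixed with an equal volume of ice-cold ethanol. They were held on ice for 5 min and centrifuged. Supernatant and pellet activity were counted, and the supernatant was run on radio-HPLC. Three runs per radioligand.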

logD = format: physicochemical; details: pH 7.4
How it was run: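 68Ga-labelled test compound (0.5–2 MBq) was partitioned between 1-octanol and 0.05 M phosphate buffer, pH 7.4. Tubes were shaken for 5 min and centrifuged at 13,000 rpm for 2 min. Aliquots of each phase were γ-counted. Three experiments, each in triplicate.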

[2] = PET/CT imaging, time-activity curves in A431 tumor-bearing xenograft mice; format: in vivo; details: female, BALB/c-AnN-Foxn-1^nu/nu-Rj (nude), mouse, iv, TAC
How it was run: (§1)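 Dynamic PET over 90 min p.i., then CT at 45 kVp and 0.4 mA. […] Images reconstructed by 2D-MLEM (12 iterations, 0.5 mm voxels) with scatter and decay correction. Frames 10 × 1, 10 × 2, 6 × 5 and 3 × 10 min. Volumes of interest drawn on heart, kidneys, tumour and muscle; SUV per frame gave time-activity curves.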

[3] = tested on: A431 tumor-bearing xenograft mice; experiment: as above; format: in vivo; details: TACs
How it was run: as §1

[4] = Ex vivo biodistribution in A431 tumor-bearing xenograft mice; details: mouse, intravenous, 5 MBq
[5] = tested on: A431 tumor-bearing xenograft mice; experiment: as above

Q: Which half-life [1] does the source give for `CC[C@H](C)[C@H](NC(=O)[C@@H](NC(=O)[C@H](CC(N)=O)NC(=O)[C@H](CCC(N)=O)NC(=O)[C@@H]1CCCN1C(=O)[C@@H](NC(=O)[C@H](Cc1ccc(O)cc1)NC(=O)CNC(=O)[C@H](Cc1ccc(O)cc1)NC(=O)[C@H](Cc1c[nH]c2ccccc12)NC(=O)[C@H](Cc1c[nH]cn1)NC(=O)[C@H](Cc1ccc(O)cc1)NC(=O)CCOCCOCCOCCOCCOCCOCCC(=O)NCCCN(CCCNC(=O)CCOCCOCCOCCOCCOCCOCCC(=O)NCCCC[C@@H]1NC(=O)[C@@H](Cc2ccccc2)NC(=O)[C@H](CC(=O)O)NC(=O)CNC(=O)[C@H](CCCNC(=N)N)NC1=O)CC(=O)NCCOCCOCCOCCOCCC(=O)N[C@@H](CCCCNC(=O)CC[C@H](C(=O)O)N1CCN(CC(=O)O)CCN(CC(=O)O)CC1)C(N)=O)[C@@H](C)O)C(C)C)C(=O)O` [[^68Ga]Ga-2, metal not drawn] here?
A: 3.95 h

Q: And the logD (logD)?
A: -3.44

Q: With `CC[C@H](C)[C@H](NC(=O)[C@@H](NC(=O)[C@H](CC(N)=O)NC(=O)[C@H](CCC(N)=O)NC(=O)[C@@H]1CCCN1C(=O)[C@@H](NC(=O)[C@H](Cc1ccc(O)cc1)NC(=O)CNC(=O)[C@H](Cc1ccc(O)cc1)NC(=O)[C@H](Cc1c[nH]c2ccccc12)NC(=O)[C@H](Cc1c[nH]cn1)NC(=O)[C@H](Cc1ccc(O)cc1)NC(=O)CCOCCOCCOCCOCCC(=O)NCCCN(CCCNC(=O)CCOCCOCCOCCOCCC(=O)NCCCC[C@@H]1NC(=O)[C@@H](Cc2ccc(O)cc2)NC(=O)[C@H](CC(=O)O)NC(=O)CNC(=O)[C@H](CCCNC(=N)N)NC1=O)CC(=O)NCCOCCOCCOCCOCCC(=O)N[C@@H](CCCCNC(=O)CC[C@H](C(=O)O)N1CCN(CC(=O)O)CCN(CC(=O)O)CC1)C(N)=O)[C@@H](C)O)C(C)C)C(=O)O` [[^68Ga]Ga-1, metal not drawn] as the compound, how does the SUV ([2]; muscle, SUVmuscle, under EGFR blockade (hEGF)) read?
A: 0.18 ± 0.16 SUV

Q: And the SUV ([2]; muscle, SUVmuscle, without blocking)?
A: 0.27 ± 0.16 SUV

Q: What about the SUV ([2]; tumor, SUVtumor, under EGFR blockade (hEGF)) of the same compound?
A: 0.45 ± 0.44 SUV

Q: And the “time at which accumulation in tumor, muscle and heart reached the plateau phase” value [3]?
A: 15 min p.i.

Q: What about the half-life [1] of the same compound?
A: 4.53 h

Q: What about the tissue uptake at 2 h ([4]; blood) of the same compound?
A: 4.49 ± 2.17 %ID/g

Q: What about the tissue uptake at 2 h ([4]; kidney) of the same compound?
A: 88 ± 28.5 %ID/g

Q: And the tissue uptake at 2 h ([4]; tumor)?
A: 2.79 ± 1.66 %ID/g

Q: What about the “uptake into liver and lungs under EGFR blocking” value ([5]; co-application of hEGF) of the same compound?
A: not reduced

Q: What about the “tumor uptake under EGFR blocking” value ([5]; co-application of hEGF, 2 h p.i.) of the same compound?
A: did not decrease

Q: What about the “decrease of absolute tumor uptake” value ([5]; integrin blockade with excess of c(RGDyK), 120 min p.i.) of the same compound?
A: 87%

Q: And the logD (logD)?
A: -3.07
